Data as given in ChEMBL document CHEMBL1649111, “Restoration of susceptibility of intracellular methicillin-resistant Staphylococcus aureus to beta-lactams: comparison of strains, cells, and antibiotics” (Antimicrob Agents Chemother, 2008).
In brackets after ≈: the same amount, converted by molar mass.

Experiments:
Staphylococcus aureus [1] = assay: Antimicrobial activity against hospital acquired methicillin-resistant Staphylococcus aureus HMC546 by broth microdilution method at pH 5.5; format: functional
Staphylococcus aureus [2] = assay: Antimicrobial activity against hospital acquired methicillin-resistant Staphylococcus aureus ATCC 33591 by broth microdilution method at pH 7.4; format: functional
In short: (§1)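 Minimal inhibitory concentration by broth microdilution at pH 7.4, read in mg/liter. The MRSA genotype was confirmed by mecA PCR, and the SCCmec subgroup was assigned by multiplex PCR.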

Staphylococcus aureus [3] = assay: Antimicrobial activity against Panton-valentine leukocidin positive community acquired methicillin-resistant Staphylococcus aureus NRS192 obtained from patient with pneumonia and septic arthritis by broth microdilution method at pH 5.5; format: functional
Staphylococcus aureus [4] = assay: Bacteriostatic activity against hospital acquired methicillin-resistant and vancomycin-intermediate Staphylococcus aureus NRS18 infected in human THP-1 cells assessed as decrease in bacterial growth after 24 hrs at pH 5.5; format: functional
In short: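 Human THP-1 macrophages infected with each S. aureus strain. Cloxacillin added extracellularly at about 0.01× to 100× the broth MIC measured at pH 5.5, with gentamicin 0.5 mg/liter to stop extracellular growth. Incubated 24 h. CFU counted per mg cell protein as change from the post-phagocytosis inoculum, n = 3. Emin, Emax and EC50 from a Hill fit; static concentration by graphical interpolation.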

Staphylococcus aureus [5] = assay: Antimicrobial activity against beta-lactamase negative methicillin-susceptible Staphylococcus aureus ATCC 25923 infected in human THP-1 cells assessed as increase in bacterial count from original inoculum at low compound concentration after 24 hrs at pH 7.4; format: functional
Staphylococcus aureus [6] = assay: Bacteriostatic activity against intracellular beta-lactamase negative methicillin-susceptible Staphylococcus aureus ATCC 25923 infected in human Calu3 cells assessed as decrease in bacterial growth after 24 hrs at pH 7.4; format: functional, Calu-3
In short: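 Primary human skin keratinocytes or Calu-3 bronchial epithelial cells infected with MSSA ATCC 25923 at 5 × 10⁷ to 1 × 10⁸ bacteria/ml, 2 h internalization. Postphagocytosis inoculum 1.5 × 10⁶ to 3.0 × 10⁶ CFU/mg protein. Cloxacillin concentration range for 24 h; CFU/mg protein change vs. inoculum (n = 3). Hill fit gives Emin/Emax; static concentration by graphical interpolation.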

Staphylococcus aureus [7] = assay: Antimicrobial activity against Panton-valentine leukocidin positive community acquired methicillin-resistant Staphylococcus aureus N4090440 obtained from wound infection of patient by broth microdilution method at pH 7.4; format: functional; in short: as §1
Staphylococcus aureus [8] = assay: Antimicrobial activity against constitutive beta-lactamase negative methicillin-resistant Staphylococcus aureus COL NRS100 infected in human THP-1 cells assessed as decrease in bacterial growth after 24 hrs at pH 5.5; format: functional, organism-based; settings: COL NRS100, THP-1, 24 h
In short: (§2)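 Bacteria phagocytosed by unactivated human THP-1 macrophages, then incubated 24 h with extracellular antibiotic at about 0.01× to 100× the pH 5.5 broth MIC. CFU per mg cell protein counted against the original inoculum, n = 3. A Hill-equation fit (slope factor 1) gave Emin and Emax, extrapolated to infinitely low and high concentration, and EC50. Static concentration was graphically interpolated.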

Staphylococcus aureus [9] = assay: Antimicrobial activity against hospital acquired methicillin-resistant Staphylococcus aureus N4120032 obtained from wound infection opf patient infected in human THP-1 cells assessed as decrease in bacterial growth after 24 hrs at pH 5.5; format: functional, organism-based; settings: N4120032, THP-1, 24 h; in short: as §2
Staphylococcus aureus [10] = assay: Antimicrobial activity against hospital acquired methicillin-resistant and vancomycin-intermediate Staphylococcus aureus NRS126 obtained from bloodstream infection of patient infected in human THP-1 cells assessed as decrease in bacterial growth after 24 hrs at pH 5.5; format: functional, organism-based; settings: NRS126, THP-1, 24 h; in short: as §2
Staphylococcus aureus [11] = assay: Antimicrobial activity against hospital acquired methicillin-resistant Staphylococcus aureus HMC546 infected in human THP-1 cells assessed as decrease in bacterial growth after 24 hrs at pH 5.5; format: functional, organism-based; settings: HMC546, THP-1, 24 h; in short: as §2
Staphylococcus aureus [12] = assay: Antimicrobial activity against intracellular hospital acquired methicillin-resistant Staphylococcus aureus ATCC 33591 infected in activated human THP-1 cells assessed as decrease in bacterial count from original inoculum at high compound concentration after 24 hrs at pH 7.4; format: functional
In short: (§3)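 THP-1 cells activated by 24-h culture with phorbol myristate acetate 2 mg/liter, then infected like unactivated THP-1. Cloxacillin dose range in mg/liter for 24 h. CFU per mg cell protein relative to the original inoculum, n = 3. Emin and Emax extrapolated from a Hill fit (slope 1), with EC50 as total drug; static concentration by graphical interpolation.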

Staphylococcus aureus [13] = assay: Antimicrobial activity against Panton-valentine leukocidin positive community acquired methicillin-resistant Staphylococcus aureus NRS192 obtained from patient with pneumonia and septic arthritis infected in human THP-1 cells assessed as decrease in bacterial count from original inoculum at high compound concentration after 24 hrs at pH 5.5; format: functional; in short: as §2
Staphylococcus aureus [14] = assay: Antimicrobial activity against Panton-valentine leukocidin positive community acquired methicillin-resistant Staphylococcus aureus N4090440 obtained from wound infection of patient infected in human THP-1 cells assessed as decrease in bacterial growth after 24 hrs at pH 5.5; format: functional, organism-based; settings: N4090440, THP-1, 24 h; in short: as §2
Staphylococcus aureus [15] = assay: Antimicrobial activity against hospital acquired methicillin-resistant Staphylococcus aureus ATCC 33591 infected in human THP-1 cells assessed as decrease in bacterial growth after 24 hrs at pH 7.4; format: functional, organism-based; settings: ATCC 33591, THP-1, 24 h
Staphylococcus aureus [16] = assay: Antimicrobial activity against constitutive beta-lactamase negative methicillin-resistant Staphylococcus aureus COL NRS100 infected in human THP-1 cells assessed as increase in bacterial count from original inoculum at low compound concentration after 24 hrs at pH 5.5; format: functional; in short: as §2
Staphylococcus aureus [17] = assay: Antimicrobial activity against hospital acquired methicillin-resistant Staphylococcus aureus N4120032 obtained from wound infection of patient by broth microdilution method at pH 5.5; format: functional
Staphylococcus aureus [18] = assay: Antimicrobial activity against intracellular beta-lactamase negative methicillin-susceptible Staphylococcus aureus ATCC 25923 infected in human Calu3 cells assessed as decrease in bacterial count from original inoculum at high compound concentration after 24 hrs at pH 7.4; format: functional, Calu-3
In short: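 Primary human skin keratinocytes or Calu-3 bronchial epithelial cells, given an inoculum of 5 × 10⁷ to 1 × 10⁸ bacteria/ml and 2 h for internalization. Post-phagocytosis load 1.5 × 10⁶ to 3.0 × 10⁶ CFU per mg cell protein. Cloxacillin dose range in mg/liter for 24 h, n = 3. Hill-derived Emin, Emax and EC50; static concentration interpolated.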

Staphylococcus aureus [19] = assay: Antimicrobial activity against hospital acquired methicillin-resistant Staphylococcus aureus N4120210 obtained from urinary tract infection patient by broth microdilution method at pH 7.4; format: functional; settings: N4120210, Urine; in short: as §1
Staphylococcus aureus [20] = assay: Antimicrobial activity against intracellular beta-lactamase negative methicillin-susceptible Staphylococcus aureus ATCC 25923 infected in activated human THP-1 cells assessed as decrease in bacterial growth after 24 hrs at pH 7.4; format: functional, organism-based; settings: ATCC 25923, THP-1, 24 h; in short: as §3
Staphylococcus aureus [21] = assay: Antimicrobial activity against hospital acquired methicillin-resistant Staphylococcus aureus HMC546 by broth microdilution method at pH 7.4; format: functional; in short: as §1
[22] = Chemical stability of the compound assessed as compound remaining after 24 hrs in PBS buffer by HPLC analysis at pH 7.4; format: physicochemical; settings: read-out: Activity
In short: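 Drug at 50 mg/liter initial concentration incubated 24 h at 37°C in buffered medium at pH 7.4 or 5.5. Remaining drug measured by HPLC signal disappearance; mobile phase 25 mM phosphate buffer pH 6.7 with acetonitrile (75:25).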

Cc1onc(-c2ccccc2Cl)c1C(=O)N[C@@H]1C(=O)N2[C@@H]1SC(C)(C)[C@@H]2C(=O)O [CLOXACILLIN]
MIC (Staphylococcus aureus [1]): 0.25 µg/mL (≈ 0.574 µM)
MIC (Staphylococcus aureus [2]): 16 µg/mL (≈ 36.7 µM)
MIC (Staphylococcus aureus [3]): 0.06 µg/mL (≈ 0.138 µM)
Activity (Staphylococcus aureus [4]): 14.1 ×MIC
log10cfu (Staphylococcus aureus [5]): 1.79
Activity (Staphylococcus aureus [6]): 1.6 mg/L
MIC (Staphylococcus aureus [7]): 0.5 µg/mL (≈ 1.15 µM)
EC50 (Staphylococcus aureus [8]): 2.74 ×MIC
EC50 (Staphylococcus aureus [9]): 9.26 ×MIC
EC50 (Staphylococcus aureus [10]): 5.33 ×MIC
EC50 (Staphylococcus aureus [11]): 5.67 ×MIC
log10cfu (Staphylococcus aureus [12]): 0.7
log10cfu (Staphylococcus aureus [13]): 0.68
EC50 (Staphylococcus aureus [14]): 3.14 ×MIC
EC50 (Staphylococcus aureus [15]): 0.26 µg/mL (≈ 0.596 µM)
log10cfu (Staphylococcus aureus [16]): 2.42
MIC (Staphylococcus aureus [17]): 0.06 µg/mL (≈ 0.138 µM)
log10cfu (Staphylococcus aureus [18]): 0.99
MIC (Staphylococcus aureus [19]): 2 µg/mL (≈ 4.59 µM)
EC50 (Staphylococcus aureus [20]): 0.43 µg/mL (≈ 0.986 µM)
MIC (Staphylococcus aureus [21]): 16 µg/mL (≈ 36.7 µM)
remaining at 24 h [22]: 97.8%
